According to ChEMBL document CHEMBL4014350, “Alkoxyurea-Based Histone Deacetylase Inhibitors Increase Cisplatin Potency in Chemoresistant Cancer Cell Lines” (J Med Chem, 2017):

How the values were obtained:
A2780 = assay: Antiproliferative activity against human A2780 cells measured after 72 hrs by MTT assay; type: functional, cell-based; details: A2780, 72 h
CAL-27 [1] = assay: Antiproliferative activity against human CAL27 cells measured after 72 hrs by MTT assay; type: functional, cell-based; details: CAL-27, 72 h
A2780cisR = assay: Antiproliferative activity against human A2780cisR cells measured after 72 hrs by MTT assay; type: functional, cell-based
[2] = Antiproliferative activity against human Cal27CisR cells measured after 72 hrs by MTT assay; type: functional, cell-based
[3] = Inhibition of HDAC in human A2780 cells using Boc-Lys(epsilon-Ac)-AMC as substrate preincubated for 18 hrs followed by substrate addition measured after 3 hrs by fluorescence assay; type: cell-based
[4] = Inhibition of HDAC in human CAL27 cells using Boc-Lys(epsilon-Ac)-AMC as substrate preincubated for 18 hrs followed by substrate addition measured after 3 hrs by fluorescence assay; type: cell-based; details: CAL-27
[5] = Inhibition of HDAC in human A2780CisR cells using Boc-Lys(epsilon-Ac)-AMC as substrate preincubated for 18 hrs followed by substrate addition measured after 3 hrs by fluorescence assay; type: cell-based
[6] = Inhibition of HDAC in human Cal27CisR cells using Boc-Lys(epsilon-Ac)-AMC as substrate preincubated for 18 hrs followed by substrate addition measured after 3 hrs by fluorescence assay; type: cell-based
Homo sapiens = organism: Homo sapiens; assay: Selectivity ratio of IC50 for HDAC in human A2780 cells to IC50 for HDAC in human A2780CisR cells; type: cell-based
Histone deacetylase 1 = Histone deacetylase 1 (Homo sapiens, UniProt Q13547); assay: Inhibition of recombinant full length human C-terminal FLAG/His-tagged HDAC1 expressed in baculovirus infected sf9 cells using Z-(Ac)Lys-AMC as substrate measured after 90 mins by fluorescence assay
[7] = biological target: T1, Protein deacetylase HDAC6 (Homo sapiens, UniProt Q9UBN7); assay: Inhibition of full length human recombinant N-terminal GST-tagged HDAC6 expressed in baculovirus infected sf9 cells Z-(Ac)Lys-AMC as substrate measured after 90 mins by fluorescence assay
T1 sequence (Q9UBN7 whole entry): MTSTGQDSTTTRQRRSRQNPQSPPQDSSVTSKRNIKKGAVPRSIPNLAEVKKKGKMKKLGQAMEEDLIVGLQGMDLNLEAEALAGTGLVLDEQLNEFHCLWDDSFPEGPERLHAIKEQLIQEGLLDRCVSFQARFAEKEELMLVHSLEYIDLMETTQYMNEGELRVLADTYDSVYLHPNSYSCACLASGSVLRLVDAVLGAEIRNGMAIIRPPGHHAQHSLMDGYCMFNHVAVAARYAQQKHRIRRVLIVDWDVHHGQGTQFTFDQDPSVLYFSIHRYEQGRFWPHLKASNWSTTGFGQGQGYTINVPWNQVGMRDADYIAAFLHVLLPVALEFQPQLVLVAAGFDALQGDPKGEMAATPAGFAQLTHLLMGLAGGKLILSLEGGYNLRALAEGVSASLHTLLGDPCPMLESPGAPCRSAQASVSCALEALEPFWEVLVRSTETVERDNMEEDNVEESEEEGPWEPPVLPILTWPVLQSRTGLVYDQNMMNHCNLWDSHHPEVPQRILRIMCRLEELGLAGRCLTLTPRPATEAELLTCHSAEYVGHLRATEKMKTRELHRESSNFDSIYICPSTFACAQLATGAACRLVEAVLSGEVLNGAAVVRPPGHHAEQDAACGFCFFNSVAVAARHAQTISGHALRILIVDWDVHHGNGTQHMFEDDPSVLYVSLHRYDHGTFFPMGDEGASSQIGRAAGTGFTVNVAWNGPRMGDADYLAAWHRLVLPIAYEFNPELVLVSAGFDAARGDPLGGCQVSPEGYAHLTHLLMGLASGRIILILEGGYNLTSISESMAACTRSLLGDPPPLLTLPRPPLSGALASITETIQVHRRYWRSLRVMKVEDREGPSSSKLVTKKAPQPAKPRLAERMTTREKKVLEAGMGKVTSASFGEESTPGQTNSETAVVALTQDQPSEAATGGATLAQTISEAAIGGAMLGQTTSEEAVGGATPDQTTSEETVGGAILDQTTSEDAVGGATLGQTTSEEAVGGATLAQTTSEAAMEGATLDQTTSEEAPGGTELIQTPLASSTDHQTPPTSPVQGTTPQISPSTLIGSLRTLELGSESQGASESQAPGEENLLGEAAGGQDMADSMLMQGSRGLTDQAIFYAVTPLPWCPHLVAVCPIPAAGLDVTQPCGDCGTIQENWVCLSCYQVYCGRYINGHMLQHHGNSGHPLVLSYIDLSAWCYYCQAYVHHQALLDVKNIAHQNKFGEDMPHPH

Histone deacetylase 8 = biological target: T2, Histone deacetylase 8 (Homo sapiens, UniProt Q9BY41); assay: Inhibition of human HDAC8 using Z-L-Lys(epsilon-trifluoroacetyl)-AMC as substrate measured after 90 mins by fluorescence assay
T2 sequence (Q9BY41 whole entry): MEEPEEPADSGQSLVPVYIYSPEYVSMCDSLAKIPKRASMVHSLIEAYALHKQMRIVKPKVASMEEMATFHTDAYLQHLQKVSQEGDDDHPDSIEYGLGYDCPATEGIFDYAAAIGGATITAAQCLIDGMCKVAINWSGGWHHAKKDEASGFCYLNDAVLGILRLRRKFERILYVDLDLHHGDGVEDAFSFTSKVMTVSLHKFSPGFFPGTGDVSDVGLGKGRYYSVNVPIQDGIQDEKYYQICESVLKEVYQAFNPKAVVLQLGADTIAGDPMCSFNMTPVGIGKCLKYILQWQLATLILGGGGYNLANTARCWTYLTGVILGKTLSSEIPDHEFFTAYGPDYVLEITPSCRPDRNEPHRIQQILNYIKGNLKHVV

Histone deacetylase 4 = Histone deacetylase 4 (Homo sapiens, UniProt P56524); assay: Inhibition of recombinant human N-terminal GST-tagged/C-terminal His-tagged HDAC4 expressed in insect cells using Boc-K(Ac)-AMC as substrate by fluorescence assay
CAL-27 [8] = assay: Potentiation of cisplatin-induced cytotoxicity against human CAL27 cells assessed as decrease in cell viability at 10 uM preincubated for 48 hrs followed by cisplatin treatment measured after 72 hrs by MTT assay relative to cisplatin alone; type: functional
In short: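 Cells were preincubated 48 h with HDAC inhibitor, then cisplatin was added over a concentration range for 72 h, with MTT read-out. Shift factor is cisplatin-alone IC50 divided by combination IC50. Data are mean ± SEM of pooled data from at least three independent experiments, each in triplicate. Significance was by t test (p < 0.05).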

Sequence of Histone deacetylase 1 (Q13547 whole entry): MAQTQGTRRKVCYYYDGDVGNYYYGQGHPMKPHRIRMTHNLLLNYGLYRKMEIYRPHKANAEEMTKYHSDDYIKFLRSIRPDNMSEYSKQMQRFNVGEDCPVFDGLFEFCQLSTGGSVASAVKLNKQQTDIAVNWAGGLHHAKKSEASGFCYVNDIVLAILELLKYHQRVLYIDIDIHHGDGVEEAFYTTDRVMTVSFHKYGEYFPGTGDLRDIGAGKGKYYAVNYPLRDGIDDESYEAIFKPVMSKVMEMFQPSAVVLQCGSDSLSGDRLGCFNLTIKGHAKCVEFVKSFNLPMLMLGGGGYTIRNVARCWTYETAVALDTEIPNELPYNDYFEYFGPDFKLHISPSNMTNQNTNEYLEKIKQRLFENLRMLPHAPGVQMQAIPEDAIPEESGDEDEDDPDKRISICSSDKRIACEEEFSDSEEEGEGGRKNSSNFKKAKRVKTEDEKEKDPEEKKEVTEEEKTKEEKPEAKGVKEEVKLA
Sequence of Histone deacetylase 4 (P56524 whole entry): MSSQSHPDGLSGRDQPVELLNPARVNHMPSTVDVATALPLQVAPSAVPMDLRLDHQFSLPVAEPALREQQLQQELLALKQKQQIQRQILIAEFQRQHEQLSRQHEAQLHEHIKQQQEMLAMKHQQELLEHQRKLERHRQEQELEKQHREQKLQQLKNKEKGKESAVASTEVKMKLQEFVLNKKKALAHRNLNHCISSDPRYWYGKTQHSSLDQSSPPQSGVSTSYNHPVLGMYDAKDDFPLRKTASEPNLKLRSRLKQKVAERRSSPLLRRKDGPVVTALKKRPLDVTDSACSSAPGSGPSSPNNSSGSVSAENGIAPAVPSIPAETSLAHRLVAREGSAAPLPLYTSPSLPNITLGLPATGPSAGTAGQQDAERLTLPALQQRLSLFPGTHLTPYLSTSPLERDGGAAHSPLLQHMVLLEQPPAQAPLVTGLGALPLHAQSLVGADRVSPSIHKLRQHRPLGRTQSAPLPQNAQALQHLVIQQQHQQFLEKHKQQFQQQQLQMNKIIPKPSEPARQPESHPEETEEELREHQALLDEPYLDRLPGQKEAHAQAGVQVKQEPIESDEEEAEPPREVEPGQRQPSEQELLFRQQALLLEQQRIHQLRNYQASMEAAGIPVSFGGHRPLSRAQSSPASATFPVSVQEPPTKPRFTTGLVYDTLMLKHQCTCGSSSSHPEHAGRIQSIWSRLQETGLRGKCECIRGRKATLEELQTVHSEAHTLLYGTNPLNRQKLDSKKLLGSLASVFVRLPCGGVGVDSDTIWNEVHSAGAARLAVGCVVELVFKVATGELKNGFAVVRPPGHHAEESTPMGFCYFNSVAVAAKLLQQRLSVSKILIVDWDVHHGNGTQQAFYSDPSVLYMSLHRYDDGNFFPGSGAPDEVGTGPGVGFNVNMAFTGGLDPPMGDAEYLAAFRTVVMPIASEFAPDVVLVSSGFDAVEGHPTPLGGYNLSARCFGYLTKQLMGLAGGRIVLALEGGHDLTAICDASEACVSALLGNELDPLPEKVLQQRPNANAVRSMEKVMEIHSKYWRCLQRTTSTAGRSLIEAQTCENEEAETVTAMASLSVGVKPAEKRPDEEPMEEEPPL

Row | Compound | IC50 (A2780) [nM] | IC50 (A2780cisR) [nM] | IC50 [3] [nM] | IC50 [4] [nM] | IC50 [5] [nM] | IC50 [6] [nM] | IC50 (Histone deacetylase 1) [nM] | IC50 [7] [nM] | IC50 (Histone deacetylase 8) [nM] | IC50 (Histone deacetylase 4) [nM] | IC50 (CAL-27 [1]) [nM] | IC50 [2] [nM] | Ratio IC50 (Homo sapiens) | fold change (FC) (CAL-27 [8])
1 | O=C(CCCCCONC(=O)Nc1ccc2ccccc2c1)NO | 1400 | 1600 | 5100 | 1000 | 1600 | 1000 |  |  |  |  | 1700 | 2300 | 2 to 3.4 | 
2 | CN(O)C(=O)CCCCCONC(=O)Nc1cccc2ccccc12 | 46800 | 44200 |  | 190000 |  | 204000 |  |  |  |  | 43700 | 65800 |  | 
3 | CN1CCc2c(c3ccccc3n2Cc2ccc(C(=O)NO)cc2)C1 [TUBASTATIN A] |  |  |  | 16100 |  | 12100 |  |  |  |  | 4600 | 10800 |  | 1.1
4 | O=C(CCCCCCC(=O)Nc1ccccc1)NO [VORINOSTAT] |  |  | 1680 |  |  |  |  |  |  |  |  |  |  | 

Further lines, with some results ahead:

Row | IC50 (A2780) [nM] | IC50 (A2780cisR) [nM] | IC50 [3] [nM] | IC50 [4] [nM] | IC50 [5] [nM] | IC50 [6] [nM] | IC50 (Histone deacetylase 1) [nM] | IC50 [7] [nM] | IC50 (Histone deacetylase 8) [nM] | IC50 (Histone deacetylase 4) [nM] | Compound | IC50 (CAL-27 [1]) [nM] | IC50 [2] [nM] | Ratio IC50 (Homo sapiens) | fold change (FC) (CAL-27 [8])
5 | 3000 | 1000 | 2100 | 900 | 900 | 900 |  |  |  |  | O=C(CCCCCONC(=O)Nc1cccc2cccnc12)NO | 1100 | 2200 | 2 to 3.4 | 
6 | 1700 | 3600 | 149000 | 107000 |  | 56000 |  |  |  |  | COc1cc(NC(=O)NOCCCCCC(=O)NO)c2nc(OC(C)C)cc(C)c2c1Oc1cccc(C(F)(F)F)c1 | 3900 | 2900 |  | 
7 |  | 11600 | 1100 | 1300 | 900 | 1300 | 189 | 51.7 | 11200 | > 10000 | O=C(CCCCCONC(=O)Nc1cnc2ccccc2c1)NO | 3000 | 5400 |  | 
8 |  | 7900 | 1100 | 1100 | 900 | 1000 |  |  |  |  | O=C(CCCCCONC(=O)Nc1cccc2ccccc12)NO | 1600 | 3900 |  | 
9 | 27300 | 10500 | 2400 | 1400 | 2000 | 1100 |  |  |  |  | O=C(CCCCCONC(=O)Nc1ccc2ncccc2c1)NO | 5800 | 7600 |  | 
10 | 4300 | 1300 | 3300 | 3400 | 1700 | 2800 |  |  |  |  | Cc1ccc2cccc(NC(=O)NOCCCCCC(=O)NO)c2n1 | 2200 | 4700 | 2 to 3.4 | 
